Measured values published in ChEMBL document CHEMBL1146365, “Synthesis and biological evaluation of new N-(2-hydroxy-4(or 5)-nitro/aminophenyl)benzamides and phenylacetamides as antimicrobial agents” (2007).
In brackets after ≈: the same amount, converted by molar mass.

Key:
Candida albicans [1] = assay: Antifungal activity against Candida albicans isolate assessed after 48 hrs by serial dilution method; format: functional
How it was run: (§1)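 Broth microdilution per CLSI M27-A in RPMI-1640 with L-glutamine, MOPS-buffered pH 7, with 2-fold compound dilutions. Yeasts were subcultured twice on SDA at 35 °C for 24–48 h. Inoculum was diluted from McFarland 0.5 to 10^4 cfu/ml, giving 10^3 cfu/ml in wells. Incubated 35 °C, humid chamber, 48 h, in triplicate. MIC = lowest concentration with no macroscopic growth.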

Bacillus subtilis [2] = assay: Antibacterial activity against Bacillus subtilis ATCC 6633 assessed after 24 hrs by serial dilution method; format: functional; settings: ATCC 6633, 24 h
How it was run: (§2)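 Strains were subcultured twice on MHA at 37 °C overnight. Inoculum was diluted from McFarland 0.5 to 10^5 cfu/ml, giving 10^4 cfu/ml in wells. Solvent, medium and organism-only controls were included. Incubated 37 °C, humid chamber, 24 h, in triplicate. MIC = lowest concentration with no macroscopic growth.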

Klebsiella pneumoniae [3] = assay: Antibacterial activity against Klebsiella pneumoniae RSHM 574 assessed after 24 hrs by serial dilution method
Pseudomonas aeruginosa [4] = assay: Antibacterial activity against Pseudomonas aeruginosa ATCC […] assessed after 24 hrs by serial dilution method
Staphylococcus aureus [5] = assay: Antibacterial activity against Staphylococcus aureus ATCC 25923 assessed after 24 hrs by serial dilution method; format: functional; settings: ATCC 25923, 24 h; how it was run: as §2
Escherichia coli [6] = assay: Antibacterial activity against Escherichia coli ATCC assessed after 24 hrs by serial dilution method
Candida albicans [7] = assay: Antifungal activity against Candida albicans ATCC 10231 assessed after 48 hrs by serial dilution method; format: functional; settings: ATCC 10231, 48 h; how it was run: as §1
Escherichia coli [8] = assay: Antibacterial activity against Escherichia coli isolate assessed after 24 hrs by serial dilution method; format: functional; how it was run: as §2
Bacillus subtilis [9] = assay: Antibacterial activity against drug-resistant Bacillus subtilis assessed after 24 hrs by serial dilution method
Pseudomonas aeruginosa [10] = assay: Antibacterial activity against Pseudomonas aeruginosa isolate assessed after 24 hrs by serial dilution method; format: functional; how it was run: as §2
Klebsiella pneumoniae [11] = assay: Antibacterial activity against Klebsiella pneumoniae isolate assessed after 24 hrs by serial dilution method; format: functional; how it was run: as §2
Staphylococcus aureus [12] = assay: Antibacterial activity against drug-resistant Staphylococcus aureus assessed after 24 hrs by serial dilution method

Compound	MIC (Candida albicans [1])	MIC (Bacillus subtilis [2])	MIC (Klebsiella pneumoniae [3])	MIC (Pseudomonas aeruginosa [4])	MIC (Staphylococcus aureus [5])	MIC (Escherichia coli [6])	MIC (Candida albicans [7])	MIC (Escherichia coli [8])	MIC (Bacillus subtilis [9])	MIC (Pseudomonas aeruginosa [10])	MIC (Klebsiella pneumoniae [11])	MIC (Staphylococcus aureus [12])
O=C(Nc1cc([N+](=O)[O-])ccc1O)c1ccccc1	250 µg/mL (≈ 968 µM)	7.8 µg/mL (≈ 30.2 µM)	125 µg/mL (≈ 484 µM)	125 µg/mL (≈ 484 µM)	31.2 µg/mL (≈ 121 µM)	125 µg/mL (≈ 484 µM)	125 µg/mL (≈ 484 µM)	250 µg/mL (≈ 968 µM)	62.5 µg/mL (≈ 242 µM)	250 µg/mL (≈ 968 µM)	250 µg/mL (≈ 968 µM)	15.6 µg/mL (≈ 60.4 µM)
CC(C)(C)c1ccc(C(=O)Nc2ccc([N+](=O)[O-])cc2O)cc1	125 µg/mL (≈ 398 µM)	7.8 µg/mL (≈ 24.8 µM)	125 µg/mL (≈ 398 µM)	125 µg/mL (≈ 398 µM)	7.8 µg/mL (≈ 24.8 µM)	125 µg/mL (≈ 398 µM)	250 µg/mL (≈ 795 µM)	250 µg/mL (≈ 795 µM)	15.6 µg/mL (≈ 49.6 µM)	250 µg/mL (≈ 795 µM)	250 µg/mL (≈ 795 µM)	1.95 µg/mL (≈ 6.2 µM)
Nc1ccc(NC(=O)c2ccccc2)c(O)c1	62.5 µg/mL (≈ 274 µM)	62.5 µg/mL (≈ 274 µM)	125 µg/mL (≈ 548 µM)	125 µg/mL (≈ 548 µM)	125 µg/mL (≈ 548 µM)	125 µg/mL (≈ 548 µM)	62.5 µg/mL (≈ 274 µM)	125 µg/mL (≈ 548 µM)	62.5 µg/mL (≈ 274 µM)	250 µg/mL (≈ 1100 µM)	250 µg/mL (≈ 1100 µM)	15.6 µg/mL (≈ 68.3 µM)
CCc1ccc(C(=O)Nc2cc([N+](=O)[O-])ccc2O)cc1	62.5 µg/mL (≈ 218 µM)	3.9 µg/mL (≈ 13.6 µM)	250 µg/mL (≈ 873 µM)	62.5 µg/mL (≈ 218 µM)	7.8 µg/mL (≈ 27.2 µM)	125 µg/mL (≈ 437 µM)	125 µg/mL (≈ 437 µM)	250 µg/mL (≈ 873 µM)	31.2 µg/mL (≈ 109 µM)	250 µg/mL (≈ 873 µM)	125 µg/mL (≈ 437 µM)	7.8 µg/mL (≈ 27.2 µM)
Cc1ccc(CC(=O)Nc2cc(N)ccc2O)cc1	125 µg/mL (≈ 488 µM)	15.6 µg/mL (≈ 60.9 µM)	–	–	31.2 µg/mL (≈ 122 µM)	–	125 µg/mL (≈ 488 µM)	250 µg/mL (≈ 975 µM)	–	250 µg/mL (≈ 975 µM)	250 µg/mL (≈ 975 µM)	–
Nc1ccc(NC(=O)Cc2ccc(F)cc2)c(O)c1	125 µg/mL (≈ 480 µM)	250 µg/mL (≈ 961 µM)	125 µg/mL (≈ 480 µM)	125 µg/mL (≈ 480 µM)	125 µg/mL (≈ 480 µM)	62.5 µg/mL (≈ 240 µM)	125 µg/mL (≈ 480 µM)	125 µg/mL (≈ 480 µM)	62.5 µg/mL (≈ 240 µM)	125 µg/mL (≈ 480 µM)	125 µg/mL (≈ 480 µM)	62.5 µg/mL (≈ 240 µM)
C[C@@H]1[C@H](O)[C@@H](C)/C=C/C=C/C=C/C=C/C=C/C=C/C=C/[C@H](O[C@@H]2O[C@H](C)[C@@H](O)[C@H](N)[C@@H]2O)C[C@@H]2O[C@](O)(C[C@@H](O)C[C@@H](O)[C@H](O)CC[C@@H](O)C[C@@H](O)CC(=O)O[C@H]1C)C[C@H](O)[C@H]2C(=O)O [AMPHOTERICIN B]	128 µg/mL (≈ 139 µM)	–	–	–	–	–	–	–	–	–	–	–
CCc1ccc(C(=O)Nc2ccc(N)cc2O)cc1	125 µg/mL (≈ 488 µM)	250 µg/mL (≈ 975 µM)	125 µg/mL (≈ 488 µM)	250 µg/mL (≈ 975 µM)	125 µg/mL (≈ 488 µM)	125 µg/mL (≈ 488 µM)	125 µg/mL (≈ 488 µM)	250 µg/mL (≈ 975 µM)	31.2 µg/mL (≈ 122 µM)	250 µg/mL (≈ 975 µM)	250 µg/mL (≈ 975 µM)	7.8 µg/mL (≈ 30.4 µM)
Nc1ccc(O)c(NC(=O)c2ccc(F)cc2)c1	62.5 µg/mL (≈ 254 µM)	62.5 µg/mL (≈ 254 µM)	62.5 µg/mL (≈ 254 µM)	62.5 µg/mL (≈ 254 µM)	15.6 µg/mL (≈ 63.4 µM)	125 µg/mL (≈ 508 µM)	62.5 µg/mL (≈ 254 µM)	125 µg/mL (≈ 508 µM)	62.5 µg/mL (≈ 254 µM)	125 µg/mL (≈ 508 µM)	125 µg/mL (≈ 508 µM)	15.6 µg/mL (≈ 63.4 µM)
O=C(Nc1ccc([N+](=O)[O-])cc1O)c1ccc(F)cc1	250 µg/mL (≈ 905 µM)	3.9 µg/mL (≈ 14.1 µM)	125 µg/mL (≈ 453 µM)	125 µg/mL (≈ 453 µM)	7.8 µg/mL (≈ 28.2 µM)	125 µg/mL (≈ 453 µM)	250 µg/mL (≈ 905 µM)	250 µg/mL (≈ 905 µM)	15.6 µg/mL (≈ 56.5 µM)	250 µg/mL (≈ 905 µM)	250 µg/mL (≈ 905 µM)	15.6 µg/mL (≈ 56.5 µM)
O=C(Cc1ccc(Br)cc1)Nc1ccc([N+](=O)[O-])cc1O	250 µg/mL (≈ 712 µM)	31.2 µg/mL (≈ 89 µM)	250 µg/mL (≈ 712 µM)	250 µg/mL (≈ 712 µM)	250 µg/mL (≈ 712 µM)	125 µg/mL (≈ 356 µM)	250 µg/mL (≈ 712 µM)	250 µg/mL (≈ 712 µM)	125 µg/mL (≈ 356 µM)	250 µg/mL (≈ 712 µM)	125 µg/mL (≈ 356 µM)	125 µg/mL (≈ 356 µM)
Nc1ccc(O)c(NC(=O)c2ccccc2)c1	125 µg/mL (≈ 548 µM)	15.6 µg/mL (≈ 68.3 µM)	125 µg/mL (≈ 548 µM)	125 µg/mL (≈ 548 µM)	31.2 µg/mL (≈ 137 µM)	125 µg/mL (≈ 548 µM)	125 µg/mL (≈ 548 µM)	250 µg/mL (≈ 1100 µM)	62.5 µg/mL (≈ 274 µM)	250 µg/mL (≈ 1100 µM)	250 µg/mL (≈ 1100 µM)	31.2 µg/mL (≈ 137 µM)
Nc1ccc(NC(=O)Cc2ccc(Br)cc2)c(O)c1	250 µg/mL (≈ 778 µM)	125 µg/mL (≈ 389 µM)	125 µg/mL (≈ 389 µM)	250 µg/mL (≈ 778 µM)	125 µg/mL (≈ 389 µM)	125 µg/mL (≈ 389 µM)	125 µg/mL (≈ 389 µM)	125 µg/mL (≈ 389 µM)	125 µg/mL (≈ 389 µM)	250 µg/mL (≈ 778 µM)	125 µg/mL (≈ 389 µM)	31.2 µg/mL (≈ 97.3 µM)
O=C(Cc1ccc(F)cc1)Nc1ccc([N+](=O)[O-])cc1O	125 µg/mL (≈ 431 µM)	250 µg/mL (≈ 861 µM)	250 µg/mL (≈ 861 µM)	125 µg/mL (≈ 431 µM)	125 µg/mL (≈ 431 µM)	125 µg/mL (≈ 431 µM)	125 µg/mL (≈ 431 µM)	250 µg/mL (≈ 861 µM)	31.2 µg/mL (≈ 108 µM)	250 µg/mL (≈ 861 µM)	125 µg/mL (≈ 431 µM)	62.5 µg/mL (≈ 215 µM)
Nc1ccc(O)c(NC(=O)Cc2ccc(F)cc2)c1	125 µg/mL (≈ 480 µM)	15.6 µg/mL (≈ 59.9 µM)	–	–	62.5 µg/mL (≈ 240 µM)	–	250 µg/mL (≈ 961 µM)	250 µg/mL (≈ 961 µM)	–	250 µg/mL (≈ 961 µM)	250 µg/mL (≈ 961 µM)	–
OC(Cn1cncn1)(Cn1cncn1)c1ccc(F)cc1F [FLUCONAZOLE]	512 µg/mL (≈ 1670 µM)	–	–	–	–	–	4 µg/mL (≈ 13.1 µM)	–	–	–	–	–
CC1COc2c(N3CCN(C)CC3)c(F)cc3c(=O)c(C(=O)O)cn1c23 (stereo not drawn) [OFLOXACIN]	–	> 4100 µg/mL	64 µg/mL (≈ 177 µM)	8 µg/mL (≈ 22.1 µM)	> 4100 µg/mL	–	–	32 µg/mL (≈ 88.6 µM)	32 µg/mL (≈ 88.6 µM)	–	64 µg/mL (≈ 177 µM)	> 4100 µg/mL
CC1(C)S[C@@H]2[C@H](NC(=O)[C@H](N)c3ccccc3)C(=O)N2[C@H]1C(=O)O.O.O.O [AMPICILLIN TRIHYDRATE]	–	16 µg/mL	1020 µg/mL	4 µg/mL	64 µg/mL	> 4100 µg/mL	–	500 µg/mL	8 µg/mL	2 µg/mL	256 µg/mL	> 4100 µg/mL
CO[C@H]1/C=C/O[C@@]2(C)Oc3c(C)c(O)c4c(O)c(c(/C=N/N5CCN(C)CC5)c(O)c4c3C2=O)NC(=O)/C(C)=C\C=C\[C@H](C)[C@H](O)[C@@H](C)[C@@H](O)[C@@H](C)[C@H](OC(C)=O)[C@@H]1C [RIFAMPIN]	–	–	16 µg/mL (≈ 19.4 µM)	32 µg/mL (≈ 38.9 µM)	> 4100 µg/mL	> 4100 µg/mL	–	62.5 µg/mL (≈ 75.9 µM)	256 µg/mL (≈ 311 µM)	32 µg/mL (≈ 38.9 µM)	256 µg/mL (≈ 311 µM)	512 µg/mL (≈ 622 µM)
